Measured values as given in ChEMBL document CHEMBL3414471 (J Med Chem, 2015).
pEC50, pKi: −log10 of the molar value. Activity calls are given as the source filed them. The rule behind the calls is not given here.

Tests used:
[1] = target: T1, 5-hydroxytryptamine receptor 2C (Homo sapiens, UniProt P28335); experiment: Agonist activity at human 5-HT2C receptor expressed in HEK293 cells assessed as calcium flux by FLIPR assay; assay type: functional, cell-based
T1 sequence (P28335 whole entry): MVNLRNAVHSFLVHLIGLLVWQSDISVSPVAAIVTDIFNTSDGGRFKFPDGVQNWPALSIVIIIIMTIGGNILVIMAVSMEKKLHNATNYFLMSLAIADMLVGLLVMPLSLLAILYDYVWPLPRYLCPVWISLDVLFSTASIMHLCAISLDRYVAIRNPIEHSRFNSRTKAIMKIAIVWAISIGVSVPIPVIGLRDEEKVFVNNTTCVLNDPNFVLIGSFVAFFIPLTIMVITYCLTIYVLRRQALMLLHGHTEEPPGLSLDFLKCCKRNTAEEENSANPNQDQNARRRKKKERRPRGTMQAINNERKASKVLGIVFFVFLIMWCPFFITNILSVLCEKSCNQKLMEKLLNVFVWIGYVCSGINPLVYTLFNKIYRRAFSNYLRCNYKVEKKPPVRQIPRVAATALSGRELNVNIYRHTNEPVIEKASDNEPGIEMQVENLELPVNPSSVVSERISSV

[2] = target: T2, 5-hydroxytryptamine receptor 2C (Homo sapiens) (UniProt P28335); experiment: Agonist activity at human 5-HT2C receptor expressed in HEK293 cells assessed as calcium flux by FLIPR assay relative to 5-HT; assay type: functional, cell-based
T2 sequence (whole entry): T1 sequence (P28335 whole entry)
Outline: (§1)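 Flp-In-293 cells stably expressing human 5-HT2A, 5-HT2B or 5-HT2C-INI; grown 24–48 h in DMEM/10% dialyzed FBS, plated on poly-L-Lys at 12000 cells/well in 1% dialyzed FBS for 24 h. Loaded 1 h at 37 °C with calcium dye in HBSS, 20 mM Hepes pH 7.40, 2.5 mM probenecid.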

[3] = target: T3, 5-hydroxytryptamine receptor 2B (Homo sapiens, UniProt P41595); experiment: Agonist activity at human 5-HT2B receptor expressed in HEK293 cells assessed as calcium flux by FLIPR assay; assay type: functional, cell-based
[4] = target: T3, 5-hydroxytryptamine receptor 2B; experiment: Agonist activity at human 5-HT2B receptor expressed in HEK293 cells assessed as calcium flux by FLIPR assay relative to 5-HT; assay type: functional, cell-based; outline: as §1
[5] = target: T4, 5-hydroxytryptamine receptor 2A (Homo sapiens, UniProt P28223); experiment: Agonist activity at human 5-HT2A receptor expressed in HEK293 cells assessed as calcium flux by FLIPR assay; assay type: functional, cell-based
[6] = target: T4, 5-hydroxytryptamine receptor 2A; experiment: Agonist activity at human 5-HT2A receptor expressed in HEK293 cells assessed as calcium flux by FLIPR assay relative to 5-HT; assay type: functional, cell-based; outline: as §1
[7] = Permeability from apical to basolateral side in human Caco2 cells at pH 7.4; assay type: ADME, cell-based; conditions: caco-2, pH 7.4
Outline: (§2)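 Caco-2 monolayer permeability measured A–B and B–A in pH 7.4 buffer, reported as ×10−6 cm/s; A–B/B–A ratio derived from these.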

[8] = Permeability from basolateral to apical side in human Caco2 cells at pH 7.4; assay type: ADME, cell-based; conditions: caco-2, pH 7.4; outline: as §2
Liver microsome = experiment: Metabolic stability in human liver microsomes; assay type: ADME
Outline: (§3)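 Incubation with human or CD-1 mouse liver microsomes for 1 h; stability expressed as % parent compound remaining.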

Liver = experiment: Metabolic stability in mouse liver microsomes; assay type: ADME; outline: as §3
CYP3A = CYP3A (Homo sapiens, UniProt P08684+P20815+P24462+Q9HB55); experiment: Inhibition of human CYP3A using midazolam as substrate at 10 uM; assay type: ADME; conditions: probe midazolam
Outline: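 Human liver microsomes, test compound at 10 µM, midazolam as CYP3A substrate; percent inhibition reported; run by a contract lab.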

CYP2D6 = CYP2D6 (Homo sapiens, UniProt P10635); experiment: Inhibition of human CYP2D6 using dextromethorphan as substrate at 10 uM; assay type: ADME; conditions: probe dextromethorphan
CYP2C9 = CYP2C9 (Homo sapiens, UniProt P11712); experiment: Inhibition of human CYP2C9 using diclofenac as substrate at 10 uM; assay type: ADME; conditions: probe diclofenac
CYP2C19 = CYP2C19 (Homo sapiens, UniProt P33261); experiment: Inhibition of human CYP2C19 using omeprazole as substrate at 10 uM; assay type: ADME; conditions: probe omeprazole
CYP2B6 = target: T5, CYP2B6 (Homo sapiens, UniProt P20813); experiment: Inhibition of human CYP2B6 using bupropion as substrate at 10 uM; assay type: ADME; conditions: probe bupropion
T5 sequence (P20813 whole entry): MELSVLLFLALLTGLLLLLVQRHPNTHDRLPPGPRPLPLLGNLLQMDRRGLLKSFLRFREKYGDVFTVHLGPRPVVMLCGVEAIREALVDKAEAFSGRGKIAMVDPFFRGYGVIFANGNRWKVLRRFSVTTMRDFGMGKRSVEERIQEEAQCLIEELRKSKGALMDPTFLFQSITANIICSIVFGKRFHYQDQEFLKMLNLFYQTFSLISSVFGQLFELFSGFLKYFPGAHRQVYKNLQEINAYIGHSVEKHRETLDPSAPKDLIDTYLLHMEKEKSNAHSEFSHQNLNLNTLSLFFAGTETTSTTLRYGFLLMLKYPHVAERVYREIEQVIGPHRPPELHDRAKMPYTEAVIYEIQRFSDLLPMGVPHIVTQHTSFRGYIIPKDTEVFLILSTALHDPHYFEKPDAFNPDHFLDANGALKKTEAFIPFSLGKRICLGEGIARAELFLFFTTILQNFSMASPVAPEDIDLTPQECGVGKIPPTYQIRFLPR

Salmonella typhimurium [9] = experiment: Mutagenic activity in Salmonella typhimurium TA98 at 10 to 100 uM by ames test; assay type: toxicity, organism-based; conditions: salmonella enterica subsp. enterica serovar typhimurium
Outline: (§4)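 Ames fluctuation test in Salmonella strains TA98, TA100, TA1535 and TA1537, with and without S9, at 10, 50 and 100 µM; scored negative or positive.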

Salmonella typhimurium [10] = experiment: Mutagenic activity in Salmonella typhimurium TA98 at 10 to 100 uM by ames test in presence of S9 mixture; assay type: toxicity, organism-based; conditions: salmonella enterica subsp. enterica serovar typhimurium; outline: as §4
Salmonella typhimurium [11] = experiment: Mutagenic activity in Salmonella typhimurium TA100 at 10 to 100 uM by ames test; assay type: toxicity, organism-based; conditions: salmonella enterica subsp. enterica serovar typhimurium; outline: as §4
Salmonella typhimurium [12] = experiment: Mutagenic activity in Salmonella typhimurium TA100 at 10 to 100 uM by ames test in presence of S9 mixture; assay type: toxicity, organism-based; conditions: salmonella enterica subsp. enterica serovar typhimurium; outline: as §4
Salmonella typhimurium [13] = experiment: Mutagenic activity in Salmonella typhimurium TA1535 at 10 to 100 uM by ames test; assay type: toxicity, organism-based; conditions: salmonella enterica subsp. enterica serovar typhimurium; outline: as §4
Salmonella typhimurium [14] = experiment: Mutagenic activity in Salmonella typhimurium TA1535 at 10 to 100 uM by ames test in presence of S9 mixture; assay type: toxicity, organism-based; conditions: salmonella enterica subsp. enterica serovar typhimurium; outline: as §4
Salmonella typhimurium [15] = experiment: Mutagenic activity in Salmonella typhimurium TA1537 at 10 to 100 uM by ames test; assay type: toxicity, organism-based; conditions: salmonella enterica subsp. enterica serovar typhimurium; outline: as §4
Salmonella typhimurium [16] = experiment: Mutagenic activity in Salmonella typhimurium TA1537 at 10 to 100 uM by ames test in presence of S9 mixture; assay type: toxicity, organism-based; conditions: salmonella enterica subsp. enterica serovar typhimurium; outline: as §4
[17] = Drug uptake in CD1 mouse brain at 10 mg/kg, ip after 0.5 hrs; assay type: ADME, organism-based; parameters: dose 10 mg/kg, route intraperitoneal; conditions: read-out: Drug uptake
Outline: (§5)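 CD1 mice received a single 10 mg/kg ip dose formulated in pure water. Brain (ng/g) and plasma (ng/mL) levels were measured at 0.5 and 2 h. Brain/plasma ratio assumed a brain tissue density of 1 g/mL.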

[18] = Drug uptake in CD1 mouse brain at 10 mg/kg, ip after 2 hrs; assay type: ADME, organism-based; parameters: dose 10 mg/kg, route intraperitoneal; conditions: read-out: Drug uptake; outline: as §5
[19] = Plasma concentration in CD1 mouse at 10 mg/kg, ip after 0.5 hrs; assay type: ADME, organism-based; parameters: dose 10 mg/kg, route intraperitoneal; outline: as §5
[20] = Plasma concentration in CD1 mouse at 10 mg/kg, ip after 2 hrs; assay type: ADME, organism-based; parameters: dose 10 mg/kg, route intraperitoneal; outline: as §5
Mus musculus = experiment: Antipsychotic activity in C57BL/6J mouse assessed as reduction of amphetamine-induced locomotor activity at 10 to 20 mg/kg, ip administered 15 mins prior to amphetamine challenge measured for 105 mins by open field test relative to vehicle-treated control; assay type: functional, organism-based
[21] = Plasma protein binding in human at 10 uM; assay type: ADME, cell-free
Outline: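 Human plasma protein binding determined at 10 µM compound, expressed as % bound.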

[22] = target: T3, 5-hydroxytryptamine receptor 2B; experiment: Agonist activity at human 5-HT2B receptor expressed in HEK293 cells assessed as calcium flux at 10 uM by FLIPR assay; assay type: functional, cell-based
Outline: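 Flp-In-293 cells stably expressing human 5-HT2A, 5-HT2B or 5-HT2C-INI, grown in DMEM with 10% dialyzed FBS, then plated for 24 h in 1% dialyzed FBS. Cells were loaded 1 h at 37 °C with calcium dye in Hepes-buffered HBSS, pH 7.40, containing 2.5 mM probenecid. FLIPR read 10 s baseline, then 120 s after drug addition.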

Homo sapiens = organism: Homo sapiens; experiment: Selectivity ratio of EC50 for human 5-HT2A receptor to EC50 for human 5HT2C receptor
[23] = target: Voltage-gated inwardly rectifying potassium channel KCNH2 (Homo sapiens, UniProt Q12809); experiment: Inhibition of human ERG channel expressed in CHO cells by patch clamp method; assay type: cell-based; conditions: human, cho
hERG (KCNH2) [24] = target: T6, hERG (KCNH2) (Homo sapiens, UniProt Q12809); experiment: (§6) Inhibition of human ERG channel expressed in CHO cells at […] by patch clamp method; assay type: cell-based; conditions: CHO cells expressing human ERG channel
hERG (KCNH2) [25] = target: T6, hERG (KCNH2); experiment: as §6; assay type: cell-based; conditions: CHO cells expressing human ERG channel; remark: listed apart in the source
hERG (KCNH2) [26] = target: T6, hERG (KCNH2); experiment: Inhibition of human ERG channel expressed in CHO cells at 3.3 uM by patch clamp method; assay type: cell-based; conditions: CHO cells expressing human ERG channel
Outline: (§7)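 hERG current recorded in CHO cells by automated patch clamp; percent inhibition at 0.37, 1.1, 3.3, 10 and 30 µM.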

hERG (KCNH2) [27] = target: T6, hERG (KCNH2); experiment: Inhibition of human ERG channel expressed in CHO cells at 10 uM by patch clamp method; assay type: cell-based; conditions: CHO cells expressing human ERG channel; outline: as §7
hERG (KCNH2) [28] = target: T6, hERG (KCNH2); experiment: Inhibition of human ERG channel expressed in CHO cells at 30 uM by patch clamp method; assay type: cell-based; conditions: CHO cells expressing human ERG channel; outline: as §7
[29] = target: Alpha-2A adrenergic receptor (Homo sapiens, UniProt P08913); experiment: Binding affinity to adrenergic alpha-2A receptor (unknown origin)
CYP3A4 = CYP3A4 (Homo sapiens, UniProt P08684); experiment: Inhibition of human CYP3A4 using midazolam as substrate at 10 uM; assay type: ADME; conditions: probe midazolam
Outline: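 Human liver microsomes with test compound at 10 µM; percent inhibition determined using bupropion (2B6), dextromethorphan (2D6) or midazolam (3A/3A4) as probe substrates.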

T4 sequence (P28223 whole entry): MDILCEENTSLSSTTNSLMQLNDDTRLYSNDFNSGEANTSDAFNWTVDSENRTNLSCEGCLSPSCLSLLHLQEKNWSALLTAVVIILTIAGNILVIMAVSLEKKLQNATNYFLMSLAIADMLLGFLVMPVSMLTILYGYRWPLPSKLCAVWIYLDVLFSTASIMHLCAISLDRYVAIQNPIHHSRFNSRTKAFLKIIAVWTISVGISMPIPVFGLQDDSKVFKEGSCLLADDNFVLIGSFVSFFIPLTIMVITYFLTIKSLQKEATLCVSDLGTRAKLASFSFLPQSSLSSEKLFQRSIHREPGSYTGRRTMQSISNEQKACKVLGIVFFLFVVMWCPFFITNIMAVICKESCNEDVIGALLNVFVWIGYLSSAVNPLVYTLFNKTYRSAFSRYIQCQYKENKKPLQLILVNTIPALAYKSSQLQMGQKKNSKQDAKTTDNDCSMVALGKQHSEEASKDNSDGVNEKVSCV
T3 sequence (P41595 whole entry): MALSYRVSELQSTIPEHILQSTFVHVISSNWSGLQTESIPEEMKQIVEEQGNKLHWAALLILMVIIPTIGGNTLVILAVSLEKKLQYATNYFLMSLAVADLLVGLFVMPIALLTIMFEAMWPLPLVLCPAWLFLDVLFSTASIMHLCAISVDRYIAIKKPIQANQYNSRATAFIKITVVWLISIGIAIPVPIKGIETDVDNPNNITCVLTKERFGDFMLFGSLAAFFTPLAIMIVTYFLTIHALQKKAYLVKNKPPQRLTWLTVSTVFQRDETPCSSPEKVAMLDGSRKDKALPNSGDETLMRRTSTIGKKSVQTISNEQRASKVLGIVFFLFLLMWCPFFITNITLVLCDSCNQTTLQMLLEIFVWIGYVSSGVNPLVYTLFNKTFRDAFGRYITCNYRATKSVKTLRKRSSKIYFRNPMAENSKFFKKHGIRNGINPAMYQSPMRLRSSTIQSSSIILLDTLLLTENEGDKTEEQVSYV
T6 sequence (Q12809 whole entry): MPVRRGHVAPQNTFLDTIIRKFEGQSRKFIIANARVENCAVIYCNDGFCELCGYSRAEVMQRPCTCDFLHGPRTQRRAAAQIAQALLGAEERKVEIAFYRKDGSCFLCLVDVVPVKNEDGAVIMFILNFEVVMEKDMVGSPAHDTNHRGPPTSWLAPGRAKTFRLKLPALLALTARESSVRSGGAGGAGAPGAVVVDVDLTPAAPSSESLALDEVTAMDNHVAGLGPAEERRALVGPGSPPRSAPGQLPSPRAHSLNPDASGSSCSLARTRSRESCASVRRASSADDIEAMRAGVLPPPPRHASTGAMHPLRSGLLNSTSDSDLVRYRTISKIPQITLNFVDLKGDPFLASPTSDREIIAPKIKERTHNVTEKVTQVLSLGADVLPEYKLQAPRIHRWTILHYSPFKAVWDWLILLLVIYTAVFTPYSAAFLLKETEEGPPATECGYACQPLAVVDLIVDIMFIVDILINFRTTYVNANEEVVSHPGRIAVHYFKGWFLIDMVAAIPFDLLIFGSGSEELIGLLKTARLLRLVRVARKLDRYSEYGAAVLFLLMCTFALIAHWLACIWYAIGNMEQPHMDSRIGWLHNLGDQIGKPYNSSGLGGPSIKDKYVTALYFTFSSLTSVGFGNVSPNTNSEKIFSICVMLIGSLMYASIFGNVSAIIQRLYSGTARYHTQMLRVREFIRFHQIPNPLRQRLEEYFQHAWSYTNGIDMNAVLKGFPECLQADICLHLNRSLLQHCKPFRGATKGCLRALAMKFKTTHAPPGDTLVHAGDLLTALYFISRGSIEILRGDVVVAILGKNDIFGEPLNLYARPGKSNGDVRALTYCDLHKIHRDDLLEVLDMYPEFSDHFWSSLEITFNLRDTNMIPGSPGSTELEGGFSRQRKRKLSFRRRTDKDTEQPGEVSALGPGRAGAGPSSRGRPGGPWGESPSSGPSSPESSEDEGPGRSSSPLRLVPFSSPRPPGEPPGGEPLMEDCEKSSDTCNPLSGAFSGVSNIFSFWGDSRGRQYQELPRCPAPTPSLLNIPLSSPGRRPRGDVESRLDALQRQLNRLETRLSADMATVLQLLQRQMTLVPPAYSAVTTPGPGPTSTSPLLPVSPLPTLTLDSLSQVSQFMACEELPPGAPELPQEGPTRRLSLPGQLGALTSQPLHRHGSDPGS
CYP2C9, sequence (P11712 whole entry): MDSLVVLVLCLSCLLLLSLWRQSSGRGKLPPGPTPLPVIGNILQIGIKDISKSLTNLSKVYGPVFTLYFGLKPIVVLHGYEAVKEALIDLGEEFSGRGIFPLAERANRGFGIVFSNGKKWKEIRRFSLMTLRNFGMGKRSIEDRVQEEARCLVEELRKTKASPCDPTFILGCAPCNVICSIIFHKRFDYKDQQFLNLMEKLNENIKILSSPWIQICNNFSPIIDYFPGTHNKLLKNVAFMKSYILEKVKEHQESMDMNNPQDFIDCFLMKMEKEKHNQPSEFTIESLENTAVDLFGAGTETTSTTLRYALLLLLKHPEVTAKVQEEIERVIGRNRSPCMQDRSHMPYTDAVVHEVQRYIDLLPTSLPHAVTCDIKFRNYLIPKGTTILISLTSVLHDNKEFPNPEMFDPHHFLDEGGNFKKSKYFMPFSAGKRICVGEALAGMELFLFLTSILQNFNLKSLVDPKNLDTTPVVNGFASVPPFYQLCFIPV
CYP2C19, sequence (P33261 whole entry): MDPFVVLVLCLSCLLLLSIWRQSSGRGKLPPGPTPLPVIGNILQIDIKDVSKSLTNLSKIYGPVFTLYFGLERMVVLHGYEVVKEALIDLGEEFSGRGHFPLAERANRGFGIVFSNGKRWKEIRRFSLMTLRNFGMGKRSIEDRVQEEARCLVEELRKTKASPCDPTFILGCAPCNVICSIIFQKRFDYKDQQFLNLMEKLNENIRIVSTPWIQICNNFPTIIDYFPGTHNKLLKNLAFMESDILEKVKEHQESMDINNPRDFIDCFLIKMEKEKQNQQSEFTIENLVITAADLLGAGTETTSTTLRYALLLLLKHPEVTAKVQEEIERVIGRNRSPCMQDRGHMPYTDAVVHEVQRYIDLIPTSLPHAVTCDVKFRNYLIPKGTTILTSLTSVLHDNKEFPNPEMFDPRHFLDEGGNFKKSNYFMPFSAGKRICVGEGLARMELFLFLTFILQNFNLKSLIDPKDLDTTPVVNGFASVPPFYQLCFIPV
CYP2D6, sequence (P10635 whole entry): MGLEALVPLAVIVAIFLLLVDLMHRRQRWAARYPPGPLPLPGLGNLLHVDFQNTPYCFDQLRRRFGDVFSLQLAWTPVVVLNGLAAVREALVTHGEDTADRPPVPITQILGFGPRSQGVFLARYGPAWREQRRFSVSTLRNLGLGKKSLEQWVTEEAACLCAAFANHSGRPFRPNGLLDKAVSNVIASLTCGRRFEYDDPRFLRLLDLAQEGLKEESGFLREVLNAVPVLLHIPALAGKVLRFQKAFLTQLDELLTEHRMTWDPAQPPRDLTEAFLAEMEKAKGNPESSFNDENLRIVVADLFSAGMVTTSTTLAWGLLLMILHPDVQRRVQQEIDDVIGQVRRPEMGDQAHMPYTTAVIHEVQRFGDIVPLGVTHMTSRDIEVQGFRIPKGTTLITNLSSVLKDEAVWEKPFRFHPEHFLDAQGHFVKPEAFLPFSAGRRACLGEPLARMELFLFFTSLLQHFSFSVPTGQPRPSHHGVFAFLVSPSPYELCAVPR
Voltage-gated inwardly rectifying potassium channel KCNH2, sequence (Q12809 whole entry): as the sequence (Q12809 whole entry) above

## Cl.NC[C@H]1C[C@@H]1c1cc(Cl)ccc1OCCF
[1]
  pEC50: 7.49
[2]
  Emax: 86%
[3]
  pEC50: 6.20
[4]
  Emax: 31%
[5]
  pEC50: 5.83
[6]
  Emax: 35%
[7]
  permeability: 35.5 ×10⁻⁶ cm/s
[8]
  permeability: 17.5 ×10⁻⁶ cm/s
Liver microsome
  Stability: 95%
Liver
  Stability: 74%
CYP3A
  inhibition at 10 µM: 22%
CYP2D6
  inhibition at 10 µM: 79%
CYP2C9
  inhibition at 10 µM: 33%
CYP2C19
  inhibition at 10 µM: 21%
CYP2B6
  inhibition at 10 µM: 58%
Salmonella typhimurium [9]
  Activity: Non-toxic
Salmonella typhimurium [10]
  Activity: Non-toxic
Salmonella typhimurium [11]
  Activity: Non-toxic
Salmonella typhimurium [12]
  Activity: Non-toxic
Salmonella typhimurium [13]
  Activity: Non-toxic
Salmonella typhimurium [14]
  Activity: Non-toxic
Salmonella typhimurium [15]
  Activity: Non-toxic
Salmonella typhimurium [16]
  Activity: Non-toxic
[17]
  concentration at 0.5 h: 12800 ng/g
[18]
  concentration at 2 h: 13400 ng/g
[19]
  concentration at 0.5 h: 1200 ng/mL
[20]
  concentration at 2 h: 874 ng/mL
Mus musculus
  Activity: Active
[21]
  PPB: 57%

## Cl.NC[C@H]1C[C@@H]1c1cc(F)ccc1OCCF
[1]
  pEC50: 8.47
[2]
  Emax: 89%
[22]
  Activity: inactive
[5]
  pEC50: 6.44
[6]
  Emax: 76%
Homo sapiens
  Ratio EC50: > 100
CYP2D6
  inhibition at 10 µM: 24%
CYP2C9
  inhibition at 10 µM: 16%
CYP2C19
  inhibition at 10 µM: 26%
CYP2B6
  inhibition at 10 µM: 6%
[23]
  inhibition (INH): Dose-dependent effect
hERG (KCNH2) [24]
  inhibition at […]: 6%
hERG (KCNH2) [25]
  inhibition at […]: 11%
hERG (KCNH2) [26]
  inhibition at 3.3 µM: 15%
hERG (KCNH2) [27]
  inhibition at 10 µM: 25%
hERG (KCNH2) [28]
  inhibition at 30 µM: 35%
[29]
  pKi: > 6.00
Mus musculus
  Activity: Active
CYP3A4
  inhibition at 10 µM: 10%
